Screening data (PubChem)
RORA inh – inhibitors of human nuclear receptor RORA; P35398; CHO-K1 Gal4-RORA LBD luciferase reporter, luminescence; inhibition, % at 10 µM; actives 0.43% (n = 65,000);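 active means inhibition above the mean of all tested compounds plus 3 SD, cut at about 52% in these data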;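 further: 0% = RORA-transfected cells with DMSO and 100% = mock-transfected cells lacking RORA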
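test system = CHO-K1 Gal4-RORA LBD luciferase reporter cells | dosing = 10 µM single point | times = 20 h compound treatment, 37 °C | signal = luciferase luminescence | read-out = % inhibition of basal luciferase versus +RORA/-RORA DMSO controls | benchmarks = mock-transfected cells as 100%, +RORA DMSO cells as 0% | replicates = tested once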
Numbers without * were called inactive. Only a selection was taken, and hits are over-represented in it overall.

SMILES | RORA inh
CSCCC(NC(=O)c1ccco1)C(=O)O (configuration not stated) | 8
Cc1cc(C)n(Cc2ccc(C(=O)NCCC3=CCCCC3)o2)n1 | 8
COC(=O)[C@@H](NC(=O)NCc1ccco1)C(C)C | -7
Cc1sc2nc3n(c(=O)c2c1C)Cc1ccccc1-3 | -73
CCOC(=O)Cn1c(CCC(=O)O)ccc1-c1ccc(F)cc1 | 17
CCOc1ccc(-c2noc(CCC(=O)O)n2)cc1 | 54*
CCCc1cc(=O)[nH]c(Nc2ccc(OC)c(Cl)c2)n1 | 6
COc1ccc(CCNC(=O)c2nnn(CC(=O)Nc3ccccc3)c2N)cc1OC | -2
COc1ccc(-c2noc(CCCC(=O)O)n2)cc1 | 68*
COc1ccc(CCn2nnnc2C(C(C)C)N2CCN(c3ncccn3)CC2)cc1OC (configuration not stated) | -11
COc1ccc(NC(=O)CSc2nnc(Cn3c(=O)sc4ccccc43)n2C)c(OC)c1 | -14
c1csc(CCNc2ncnc3sc4c(c23)CCC4)c1 | 72*
COCCCN(C(C)=O)c1nc(-c2ccc(OC)cc2)cs1 | -84
CCC1CCCCN1C(=O)COC(=O)c1ccc(S(=O)(=O)N2CCOCC2)cc1 (configuration not stated) | 1
c1ccc(-c2noc(CN3CCN(c4ccccc4)CC3)n2)cc1 | 9
Nc1nc(Cl)nc2c1ncn2[C@H]1C[C@H](O)[C@@H](CO)O1 | 69*
CCCCC(=O)Nc1ccc(NC(=O)c2cccnc2)cn1 | -6
CCCCC(=O)NCCNc1nc2c(c(=O)n(C)c(=O)n2C)n1Cc1ccc(F)cc1 | 10
Cc1nnc(C)n1/N=C/C=C/c1ccccc1 | 3
CSCCC(CO)NC(=O)OCc1ccccc1 (configuration not stated) | 16
O=C(NCc1ccco1)c1ccc2nc3sc4c(c3c(=O)n2c1)CCCC4 | 56*
CC1(C)CC(=O)c2cc(OCC(=O)NCCN3CCCc4ccccc43)ccc2O1 | -5
CCN(CC)S(=O)(=O)c1ccc(NC(=O)c2ccccn2)cc1 | -49
Cc1ccc(-c2noc(CCCC(=O)Nc3cccnc3)n2)cc1 | 53*
Cc1ccc(S(=O)(=O)N(C)Cc2ccc(-c3nnc4n3CCC4)cc2)cc1 | 14
SMILES | RORA inh
Cc1occc1C(=O)Nc1ccc2ccccc2c1 | -120
Cn1c(=O)[nH]c(=O)c2c1nc(Sc1nc3ccccc3s1)n2Cc1ccccc1 | -4
COc1cccc(C(=O)Nc2ccccc2N2CCCC2)c1 | 10
c1ccc2c(c1)CCN(c1nc3cc4c(cc3s1)OCCO4)C2 | 64*
COc1ccc(NC(=O)CC2Oc3ccccc3NC2=O)cc1 (configuration not stated) | 10
CCCCNC(=O)CCCn1c(=O)c2ccccc2n(CC(=O)NCCC2=CCCCC2)c1=O | 11
Fc1ccc(-c2nnc(-c3ccc(Cl)cc3)o2)cc1 | -56
COc1ccccc1C(=O)Nc1ccccn1 | -45
c1ccc2c(c1)Cc1cc(CN3CCOCC3)ccc1-2 | -68
CSc1nnc(Cn2c(=O)sc3ccccc32)n1-c1ccccc1C | 5
CCCCC(=O)Nc1ccc(N2CCN(C(=O)CC)CC2)cc1 | 10
NC(=O)c1ccc(NC(=O)CCCc2nc(-c3ccccc3Cl)no2)cc1 | 0
Cc1cc(C)n(S(=O)(=O)c2ccc3ccccc3c2)n1 | 18
O=C(CN(CCO)c1ccccc1)NC12CC3CC(CC(C3)C1)C2 | 24
c1ccc(-c2noc(-c3ccc4c(c3)OCO4)n2)nc1 | 78*
COc1ccc(-c2nc(-c3ccccc3OC)no2)cc1OC | -56
Cc1cc(NC(=O)c2noc3c2CCCCC3)no1 | -58
O=C(COc1ccccc1)n1nc(-c2ccc(Cl)cc2)nc1NCc1ccco1 | -60
COc1ccc(S(=O)(=O)N(CC(=O)N2CCN(C)CC2)c2ccc(C)cc2)cc1OC | 2
Cc1cccc2cc(COC(=O)C(C)C)c(=O)[nH]c12 | 12
COc1ccc(C(=O)Nc2ccc(C)cn2)c(OC)c1 | 78*
Cc1ccc(-n2ncc3c2ncn2c(C)nnc32)cc1C | -60
Cc1ccc(-c2cn3nc(C)c(C)nc3n2)cc1 | 74*
COc1ccc(CCNc2ncnc3c2oc2ccccc23)cc1OC | 84*
O=c1nc(-c2ccccc2)cn[nH]1 | -2
O=C(Nc1ccc2c(c1)OCO2)C1CCCCN1S(=O)(=O)c1ccc(F)cc1 (configuration not stated) | 8
CCC(C)Nc1nc(OC)nc(N(C)C#N)n1 (configuration not stated) | 25
Cc1ccc(-n2ncc(-c3nnc(SCC(=O)NC4CCCC4)o3)c2N)cc1C | -17
